This note sets out measurements from ChEMBL document CHEMBL1144012, “Indole- and indolizine-glyoxylamides displaying cytotoxicity against multidrug resistant cancer cell lines” (Bioorg Med Chem Lett, 2008).

Common to all, as to type: functional, cell-based
The nature of assay [1]: Cytotoxicity against human HL60/TX1000 cells after 72 hrs by MTT assay. To be noted: HL60/TX1000, 72 h. Summed up:
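HL-60/TX1000 cells (Taxol-resistant HL-60 subline selected by stepwise Taxol exposure; overexpress MDR1/P-glycoprotein) grown in RPMI1640 with 10% FC plus penicillin/streptomycin, split every third day, set to 2 · 10⁵ cells/mL the day before the experiment, and used in exponential growth. Compounds were diluted into medium from 1 mM DMSO stock and tested at various concentrations for 72 h. IC50 was read by […] tetrazolium assay.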
For orientation: Formazan colour is commonly taken as a measure of viable cells.

For assay [2], the system named is P388. The assay can be described thus: Cytotoxicity against mouse P388 cells after 72 hrs […]. The settings on record: P388, 72 h.
Assay [3] concerns DU-145. The assay can be described thus: Cytotoxicity against human DU145 cells after 72 hrs […]. To be noted: DU-145, 72 h.
For assay [4], the system named is HL-60. The assay can be described thus: Cytotoxicity against human HL60 cells after 72 hrs […]. The settings on record: HL-60, 72 h.
The nature of assay [5]: Cytotoxicity against human MESSA cells after 72 hrs […]. To be noted: MES-SA.
The nature of assay [6]: Cytotoxicity against human MDA435 cells after 72 hrs […]. To be noted: MDA-MB-435, 72 h.
Assay [7] in a line: Cytotoxicity against human MESSA/DX5 cells after 72 hrs […]. To be noted: MES-SA/Dx5, 72 h.

On to `Cc1cnc(NC(=O)C(=O)c2cn(Cc3ccc(Cl)cc3)c3ccccc23)s1`, for which, in assay [1], the IC50 (usually the concentration needed to halve the response being measured) was determined as 50 nM.

Regarding `O=C(Nc1ccon1)C(=O)c1cn(Cc2ccc(Cl)cc2)c2ccccc12`, in assay [1], 50 nM corresponded to half-maximal inhibition (IC50). In other words, the double-digit nanomolar range.

In the case of `O=C(Nc1cccc2cccnc12)C(=O)c1cn(Cc2ccc(Cl)cc2)c2ccccc12`, the IC50 in assay [1] was greater than 10000 nM.

`O=C(Nc1ccno1)C(=O)c1cn(Cc2ccc(Cl)cc2)c2ccccc12` came in with an IC50 in assay [1] of 50 nM. That is a double-digit nanomolar value.

As for `O=C(Nc1ccccn1)C(=O)c1cn(Cc2ccc(Cl)cc2)c2ccccc12`, the IC50 in assay [1] is greater than 10000 nM.

`Cc1cc(NC(=O)C(=O)c2cc(Cc3ccc(Cl)cc3)n3ccccc23)sn1`: in assay [1], 60 nM corresponded to half-maximal inhibition (IC50).

On to `O=C(Nc1nncs1)C(=O)c1cn(Cc2ccc(Cl)cc2)c2ccccc12`, for which the IC50 in assay [1] is 100 nM.

Consider `Cc1nsc(NC(=O)C(=O)c2cn(Cc3ccc(Cl)cc3)c3ccccc23)c1Cl`, for which the midpoint of inhibition in assay [1], the IC50, lay at 5000 nM.

`Cc1ccc2cc(NC(=O)C(=O)c3cn(Cc4ccc(Cl)cc4)c4ccccc34)ccc2n1` displayed an IC50 in assay [1] of 500 nM.

Regarding `O=C(Nc1noc2ccccc12)C(=O)c1cn(Cc2ccc(Cl)cc2)c2ccccc12`, the IC50 in assay [1] was greater than 10000 nM.

As to `Cc1cc(NC(=O)C(=O)c2cn(Cc3ccc(Cl)cc3)c3ccccc23)sn1`, the midpoint of inhibition in assay [1], the IC50, lay at 10 nM.

In turn, `NC(=O)c1ccc(NC(=O)C(=O)c2cn(Cc3ccc(Cl)cc3)c3ccccc23)nc1` came in with an IC50 in assay [1] of 50 nM.

Regarding `Cc1cc(NC(=O)C(=O)c2cn(Cc3ccc(Cl)cc3)c3ccccc23)no1`, the IC50 in assay [1] worked out at 50 nM.

With `CSc1nnc(NC(=O)C(=O)c2cn(Cc3ccc(Cl)cc3)c3ccccc23)s1`, it took 1000 nM to reach half-maximal inhibition in assay [1] (IC50). Compared with the last compound, the IC50 is about 20-fold higher.

With `O=C(Nc1cccnc1)C(=O)c1cn(Cc2ccc(Cl)cc2)c2ccccc12`, the IC50 in assay [1] is 6000 nM.

In assay [1], `C[n+]1ccc(NC(=O)C(=O)c2cn(Cc3ccc(Cl)cc3)c3ccccc23)cc1` yielded an IC50 greater than 10000 nM.

Compound `CC(C)(C)c1csc(NC(=O)C(=O)c2cn(Cc3ccc(Cl)cc3)c3ccccc23)n1` had an IC50 in assay [1] of 5000 nM.

For the compound `Cc1cc(NC(=O)C(=O)c2cn(Cc3ccc(Cl)cc3)c3ccccc23)on1`, the IC50 in assay [1] is 50 nM.

In turn, `O=C(Nc1ccc2ncccc2c1)C(=O)c1cn(Cc2ccc(Cl)cc2)c2ccccc12` returned an IC50 in assay [1] of 50 nM.

`O=C(Nn1cnnc1)C(=O)c1cn(Cc2ccc(Cl)cc2)c2ccccc12`: the IC50 in assay [1] is greater than 10000 nM.

With `O=C(Nc1ccncc1)C(=O)c1cn(Cc2ccc(Cl)cc2)c2ccccc12` [INDIBULIN], half-maximal inhibition in assay [1] (IC50) required 50 nM.

For `CC(=O)O[C@H]1C(=O)[C@@]2(C)[C@H]([C@H](OC(=O)c3ccccc3)[C@]3(O)C[C@H](OC(=O)[C@H](O)[C@@H](NC(=O)c4ccccc4)c4ccccc4)C(C)=C1C3(C)C)[C@]1(OC(C)=O)CO[C@@H]1C[C@@H]2O` [PACLITAXEL], the IC50 in assay [2] stood at 10 nM. That is a double-digit nanomolar value.

In the case of `Cc1cc(NC(=O)C(=O)c2cc(Cc3ccc(C#N)cc3)n3ccccc23)sn1` [ROSABULIN], the IC50 in assay [3] was 50 nM; in assay [1], 20 nM; in assay [4], 50 nM; in assay [5], 10 nM; in assay [2], 10 nM; in assay [6] it was 50 nM. This compound came in with an IC50 in assay [7] of 50 nM.
